Results reported in ChEMBL document CHEMBL1139437, “Design, synthesis, and preliminary pharmacological evaluation of 4-aminopiperidine derivatives as N-type calcium channel blockers active on pain and neuropathic pain” (J Med Chem, 2004).

Experiments:
Mus musculus [1] = experiment: Analgesic activity was evaluated in mouse hotplate test; expressed as licking latency after 15 min of treatment at a dose of 40 ug intracerebroventricularly; type: functional
In short: (§1)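 Male Swiss albino mice (23-30 g); icv injection of 5 μL (saline or H2O/DMSO 2:1) under brief anaesthesia. Paw-licking latency (s) on hot plate read before injection and every 15 min up to 60 min. Mice with pretest latency below 12 or over 18 s excluded; cutoff 45 s. Statistics against saline- or vehicle-treated controls.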

Mus musculus [2] = experiment: Analgesic activity was evaluated in mouse hotplate test; expressed as licking latency after 30 min of treatment at a dose of 40 ug intracerebroventricularly; type: functional; in short: as §1
Mus musculus [3] = species: Mus musculus; experiment: Percentage analgesic efficacy when compared to morphine; type: functional; set-up: concentration or dose not given beside the values
In short: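 Male Swiss albino mice, hot-plate test, paw-licking latency; pretest 12–18 s required, cutoff 45 s. Icv injection of 5 μL under brief anaesthesia, in saline or H2O/DMSO 2:1, at maximal soluble dose. Latency read before and every 15 min after dosing. Efficacy = (peak latency − pretest) as % of the same value for morphine 10 μg/mouse icv; non-significant effects scored 0.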

Mus musculus [4] = experiment: Analgesic activity was evaluated in mouse hotplate test; expressed as licking latency after 45 min of treatment at a dose of 40 ug intracerebroventricularly; type: functional; in short: as §1
Rattus norvegicus [5] = experiment: Antihyperalgesic activity was evaluated in rat (dx) paw pressure test after 30 min at a dose of 50 ug intracerebroventricularly
Rattus norvegicus [6] = experiment: Antihyperalgesic activity was evaluated in rat (dx) paw pressure test after 45 min at a dose of 50 ug intracerebroventricularly
Rattus norvegicus [7] = experiment: Antihyperalgesic activity was evaluated in rat (dx) paw pressure test after 60 min at a dose of 50 ug intracerebroventricularly
Rattus norvegicus [8] = experiment: Antihyperalgesic activity was evaluated in rat (sn) paw pressure test after 30 min at a dose of 50 ug intracerebroventricularly
Rattus norvegicus [9] = experiment: Antihyperalgesic activity was evaluated in rat (sn) paw pressure test after 45 min at a dose of 50 ug intracerebroventricularly
Rattus norvegicus [10] = experiment: Antihyperalgesic activity was evaluated in rat (sn) paw pressure test after 60 min at a dose of 50 ug intracerebroventricularly
Mus musculus [11] = experiment: Analgesic activity was evaluated in mouse hotplate test; expressed as licking latency after 15 min of treatment at a dose of 30 ug intracerebroventricularly; type: functional; in short: as §1
Mus musculus [12] = experiment: Analgesic activity was evaluated in mouse hotplate test; expressed as licking latency after 30 min of treatment at a dose of 30 ug intracerebroventricularly; type: functional; in short: as §1
Mus musculus [13] = experiment: Analgesic activity was evaluated in mouse hotplate test; expressed as licking latency after 45 min of treatment at a dose of 30 ug intracerebroventricularly; type: functional; in short: as §1
Rattus norvegicus [14] = experiment: Antihyperalgesic activity was evaluated in rat (sn) paw pressure test after 30 min at a dose of 30 ug intracerebroventricularly
Rattus norvegicus [15] = experiment: Antihyperalgesic activity was evaluated in rat (dx) paw pressure test after 30 min at a dose of 30 ug intracerebroventricularly
Rattus norvegicus [16] = experiment: Antihyperalgesic activity was evaluated in rat (dx) paw pressure test after 45 min at a dose of 30 ug intracerebroventricularly
Rattus norvegicus [17] = experiment: Antihyperalgesic activity was evaluated in rat (dx) paw pressure test after 60 min at a dose of 30 ug intracerebroventricularly
Rattus norvegicus [18] = experiment: Antihyperalgesic activity was evaluated in rat (sn) paw pressure test after 45 min at a dose of 30 ug intracerebroventricularly
Rattus norvegicus [19] = experiment: Antihyperalgesic activity was evaluated in rat (sn) paw pressure test after 60 min at a dose of 30 ug intracerebroventricularly
Mus musculus [20] = experiment: Analgesic activity was evaluated in mouse hotplate test; expressed as licking latency after 30 min of treatment at a dose of 10 ug intracerebroventricularly; type: functional; in short: as §1
Mus musculus [21] = experiment: Analgesic activity was evaluated in mouse hotplate test; expressed as licking latency after 45 min of treatment at a dose of 10 ug intracerebroventricularly; type: functional; in short: as §1
Mus musculus [22] = experiment: Analgesic activity was evaluated in mouse hotplate test; expressed as licking latency after 15 min of treatment at a dose of 10 ug intracerebroventricularly; type: functional; in short: as §1
Mus musculus [23] = experiment: Analgesic activity was evaluated in mouse hotplate test; expressed as licking latency after 15 min of treatment at a dose of 5 ug intracerebroventricularly; type: functional; in short: as §1
Mus musculus [24] = experiment: Analgesic activity was evaluated in mouse hotplate test; expressed as licking latency after 30 min of treatment at a dose of 5 ug intracerebroventricularly; type: functional; in short: as §1
Mus musculus [25] = experiment: Analgesic activity was evaluated in mouse hotplate test; expressed as licking latency after 45 min of treatment at a dose of 5 ug intracerebroventricularly; type: functional; in short: as §1
[26] = biological target: Voltage-dependent N-type calcium channel subunit alpha-1B (Rattus norvegicus) (UniProt Q02294); experiment: In vitro antagonism of N-type calcium channels expressed in PC12 cells was determined as the increase in intracellular calcium influx
[27] = biological target: Voltage-dependent N-type calcium channel subunit alpha-1B (Rattus norvegicus) (UniProt Q02294); experiment: In vitro antagonism of N-type calcium channels expressed in PC12 cells was determined as the increase in intracellular calcium influx in the presence of 10 uM nifedipine
Mus musculus [28] = experiment: Analgesic activity was evaluated in mouse hotplate test; expressed as licking latency after 30 min of treatment at a dose of 20 ug intracerebroventricularly; type: functional; in short: as §1
Mus musculus [29] = experiment: Analgesic activity was evaluated in mouse hotplate test; expressed as licking latency after 45 min of treatment at a dose of 20 ug intracerebroventricularly; type: functional; in short: as §1
Mus musculus [30] = experiment: Analgesic activity was evaluated in mouse hotplate test; expressed as licking latency after 15 min of treatment at a dose of 20 ug intracerebroventricularly; type: functional; in short: as §1

Sequence of Voltage-dependent N-type calcium channel subunit alpha-1B (Rattus norvegicus) (Q02294 whole entry, looked up): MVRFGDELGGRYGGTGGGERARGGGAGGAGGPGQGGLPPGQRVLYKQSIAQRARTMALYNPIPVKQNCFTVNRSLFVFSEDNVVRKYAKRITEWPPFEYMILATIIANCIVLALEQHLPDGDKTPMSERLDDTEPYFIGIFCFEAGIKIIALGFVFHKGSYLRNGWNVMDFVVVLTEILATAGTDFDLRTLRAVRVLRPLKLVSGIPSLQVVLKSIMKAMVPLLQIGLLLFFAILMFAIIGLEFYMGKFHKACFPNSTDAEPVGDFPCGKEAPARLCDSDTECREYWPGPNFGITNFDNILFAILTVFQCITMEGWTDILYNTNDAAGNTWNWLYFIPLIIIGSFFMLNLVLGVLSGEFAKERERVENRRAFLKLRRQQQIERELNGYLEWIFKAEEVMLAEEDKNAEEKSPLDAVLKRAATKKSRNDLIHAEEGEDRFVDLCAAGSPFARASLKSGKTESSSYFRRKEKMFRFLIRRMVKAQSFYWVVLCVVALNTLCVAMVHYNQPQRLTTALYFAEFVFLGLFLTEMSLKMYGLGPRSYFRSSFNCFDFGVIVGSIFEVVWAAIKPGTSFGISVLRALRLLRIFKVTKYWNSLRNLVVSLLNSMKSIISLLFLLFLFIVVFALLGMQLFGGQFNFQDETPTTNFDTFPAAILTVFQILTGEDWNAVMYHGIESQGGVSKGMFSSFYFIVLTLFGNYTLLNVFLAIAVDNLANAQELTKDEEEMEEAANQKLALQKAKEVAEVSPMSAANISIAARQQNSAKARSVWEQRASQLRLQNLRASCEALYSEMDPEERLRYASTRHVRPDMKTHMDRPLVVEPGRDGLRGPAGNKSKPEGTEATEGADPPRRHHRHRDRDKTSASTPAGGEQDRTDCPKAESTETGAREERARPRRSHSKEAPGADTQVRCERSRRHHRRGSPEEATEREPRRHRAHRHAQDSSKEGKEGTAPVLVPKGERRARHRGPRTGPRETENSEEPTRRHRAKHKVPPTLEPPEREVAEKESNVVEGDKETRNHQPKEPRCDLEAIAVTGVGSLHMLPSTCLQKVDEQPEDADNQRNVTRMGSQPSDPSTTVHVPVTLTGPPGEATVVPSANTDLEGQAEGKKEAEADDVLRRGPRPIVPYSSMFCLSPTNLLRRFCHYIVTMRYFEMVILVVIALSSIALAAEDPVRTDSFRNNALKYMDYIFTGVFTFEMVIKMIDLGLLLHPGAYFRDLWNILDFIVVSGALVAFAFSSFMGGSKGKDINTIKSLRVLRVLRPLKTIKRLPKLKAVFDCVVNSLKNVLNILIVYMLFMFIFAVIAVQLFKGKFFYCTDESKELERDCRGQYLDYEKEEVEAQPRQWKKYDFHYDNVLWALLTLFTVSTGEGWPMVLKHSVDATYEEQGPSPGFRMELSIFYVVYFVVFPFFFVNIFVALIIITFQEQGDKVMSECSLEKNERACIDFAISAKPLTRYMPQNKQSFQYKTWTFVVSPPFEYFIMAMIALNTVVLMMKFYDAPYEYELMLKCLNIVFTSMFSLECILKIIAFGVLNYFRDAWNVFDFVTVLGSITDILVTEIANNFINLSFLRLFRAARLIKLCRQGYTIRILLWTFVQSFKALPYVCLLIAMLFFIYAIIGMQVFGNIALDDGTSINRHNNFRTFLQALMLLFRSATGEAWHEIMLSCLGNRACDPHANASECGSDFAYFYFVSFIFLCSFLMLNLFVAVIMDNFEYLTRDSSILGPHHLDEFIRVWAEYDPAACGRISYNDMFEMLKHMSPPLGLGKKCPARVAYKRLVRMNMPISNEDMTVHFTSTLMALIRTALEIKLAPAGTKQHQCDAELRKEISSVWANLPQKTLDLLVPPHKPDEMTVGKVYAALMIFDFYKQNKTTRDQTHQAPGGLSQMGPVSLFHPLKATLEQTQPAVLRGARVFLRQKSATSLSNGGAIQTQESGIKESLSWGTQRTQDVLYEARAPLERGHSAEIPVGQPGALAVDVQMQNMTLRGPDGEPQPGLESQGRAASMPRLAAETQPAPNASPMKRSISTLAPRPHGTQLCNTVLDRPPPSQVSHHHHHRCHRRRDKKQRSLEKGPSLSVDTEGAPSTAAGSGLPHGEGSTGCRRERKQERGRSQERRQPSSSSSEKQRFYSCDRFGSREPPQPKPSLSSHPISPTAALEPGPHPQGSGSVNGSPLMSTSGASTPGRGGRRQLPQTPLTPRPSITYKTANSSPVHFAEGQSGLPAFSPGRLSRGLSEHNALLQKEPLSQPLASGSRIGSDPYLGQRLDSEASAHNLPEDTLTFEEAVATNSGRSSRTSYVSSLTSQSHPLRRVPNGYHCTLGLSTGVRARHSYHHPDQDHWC

## CC(C)CC(N)C(=O)NC1CCN(C(=O)CCC(c2ccc(F)cc2)c2ccc(F)cc2)CC1.Cl (stereo unspecified)
Mus musculus [1]
  Latency: 23.2 s
Mus musculus [2]
  Latency: 22.6 s
Mus musculus [3]
  Efficacy: 71%
Mus musculus [4]
  Latency: 16.6 s
Rattus norvegicus [5]
  Activity: 62.5 g
Rattus norvegicus [6]
  Activity: 60.3 g
Rattus norvegicus [7]
  Activity: 55.8 g
Rattus norvegicus [8]
  Activity: 55.9 g
Rattus norvegicus [9]
  Activity: 61.3 g
Rattus norvegicus [10]
  Activity: 63.2 g

## CCCCNC1CCN(CCCC(C#N)(c2ccc(OC)c(OC)c2)C(C)C)CC1.Cl (stereo unspecified)
Mus musculus [11]
  Latency: 23.1 s
Mus musculus [12]
  Latency: 21.3 s
Mus musculus [3]
  Efficacy: 59%
Mus musculus [13]
  Latency: 18.7 s
Rattus norvegicus [14]
  Activity: 59.1 g
Rattus norvegicus [15]
  Activity: 47.3 g
Rattus norvegicus [16]
  Activity: 43.5 g
Rattus norvegicus [17]
  Activity: 38.6 g
Rattus norvegicus [18]
  Activity: 57.3 g
Rattus norvegicus [19]
  Activity: 59.2 g

## COc1ccc(CCNC2CCN(CCCC(C#N)(c3ccccc3)C(C)C)CC2)cc1OC.O=C(O)C(=O)O (stereo unspecified)
Mus musculus [20]
  Latency: 18.1 s
Mus musculus [3]
  Efficacy: 0%
Mus musculus [21]
  Latency: 17.5 s
Mus musculus [22]
  Latency: 16.6 s

## COc1ccc(CCNC2CCN(CCCC(c3ccccc3)c3ccccc3)CC2)cc1OC.O=C(O)C(=O)O
Mus musculus [3]
  Efficacy: 0%
Mus musculus [23]
  Latency: 17.7 s
Mus musculus [24]
  Latency: 16.4 s
Mus musculus [25]
  Latency: 16.8 s

## COc1ccc(C(C#N)(CCCNC2CCN(CCOc3ccccc3)CC2)C(C)C)cc1OC.Cl (stereo unspecified)
Mus musculus [11]
  Latency: 22.6 s
Mus musculus [12]
  Latency: 16.5 s
Mus musculus [3]
  Efficacy: 59%
Mus musculus [13]
  Latency: 15.2 s
Rattus norvegicus [14]
  Activity: 57.3 g
Rattus norvegicus [15]
  Activity: 33.4 g
Rattus norvegicus [16]
  Activity: 38.6 g
Rattus norvegicus [17]
  Activity: 40.5 g
Rattus norvegicus [18]
  Activity: 55.6 g
Rattus norvegicus [19]
  Activity: 59.4 g
[26]
  IC50: 3.8 µM
[27]
  IC50: 3.1 µM

## COc1ccc(CCNC2CCN(CCCC(c3ccc(F)cc3)c3ccc(F)cc3)CC2)cc1OC.Cl
Mus musculus [20]
  Latency: 16.3 s
Mus musculus [3]
  Efficacy: 51%
Mus musculus [21]
  Latency: 16.6 s
Mus musculus [22]
  Latency: 21.5 s

## O=C(CCC(c1ccc(F)cc1)c1ccc(F)cc1)NC1CCNCC1.O=C(O)C(=O)O
Mus musculus [28]
  Latency: 16.7 s
Mus musculus [3]
  Efficacy: 64%
Mus musculus [29]
  Latency: 17.1 s
Mus musculus [30]
  Latency: 21.8 s

## COc1ccc(CCNC2CCN(CCCC(C#N)(c3ccc(OC)c(OC)c3)C(C)C)CC2)cc1OC.O=C(O)C(=O)O (stereo unspecified)
Mus musculus [20]
  Latency: 18.3 s
Mus musculus [3]
  Efficacy: 0%
Mus musculus [21]
  Latency: 17.6 s
Mus musculus [22]
  Latency: 17.2 s

## COc1ccc(C(C#N)(CCC(=O)N2CCC(NCCOc3ccccc3)CC2)C(C)C)cc1OC.O=C(O)C(=O)O (stereo unspecified)
Mus musculus [20]
  Latency: 18.5 s
Mus musculus [3]
  Efficacy: 0%
Mus musculus [21]
  Latency: 13.8 s
Mus musculus [22]
  Latency: 15.7 s
